Assay outcomes deposited in PubChem by several laboratories.
SR-BI HDL uptake: blocks mouse SR-BI lipid uptake from DiI-HDL; Q61009; ldlA[mSR-BI] CHO cells, DiI-HDL uptake fluorescence, 3 h; inhibition, % at 12.5 µM; hit rate 0.96% among 320,000;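 active means mean replicate inhibition of at least 70% and a set share of replicates each scoring 70 or more; inconclusive means meets just one of the two criteria; inactive means fails both criteria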
MIN6 prolif: inducers of beta-cell replication in MIN6 cells; MIN6 cells proliferation, ATPlite luminescence, 48 h; cells starved in 0.2% serum; 100% = growth in 10% serum; proliferation, % at 10 µM; hit rate 0.29% among 330,000; AID 2380;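 active means compounds whose signal lies at least 3.5 SD above the mean of all wells on their plate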
Insulin prom up: MIN6 insulin promoter up-regulation; MIN6 insulin promoter-GFP reporter, high-content imaging; stronger effect = higher value; z-score at 5 µM; hit rate 0.3% among 190,000; AID 1625;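 active means z-score above 3 at 5 µM with at least 500 cells counted in the well; inconclusive means wells under 500 cells, flagged as cytotoxic or low count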
SR-BI uptake up: SR-BI HDL lipid transfer activation | CHO ldlA[mSR-BI] cells, DiI-HDL uptake fluorescence, 3 h; 100 = double the neutral-control signal | activation, % at 12.5 µM | hit rate 0.096% among 320,000;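 active means mean replicate activation of at least 60% and every replicate at or above 60%; inconclusive means mean or all-replicate condition met, but not both; inactive means mean below 60% and not all replicates reaching 60%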
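System: LDL receptor-deficient CHO ldlA cells overexpressing murine SR-BI | Timing: 3 h uptake period with compound, 37 °C | Medium: HEPES-buffered (25 mM, pH 7.4) F12 plus 0.5% BSA | Dosing: Single-point compound dose | Signal: Bottom-read fluorescence, 550/595 nm | Read-out: Retained DiI signal reflecting DiI-HDL uptake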
Calb FLC: affects C. albicans growth with fluconazole; C. albicans CaCi-2 + fluconazole, Alamar Blue growth, 48 h; growth inhibition, % (no concentration beside the values); hit rate 0.57% among 300,000; AID 1979;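 active means growth inhibition above about 58% in most replicates, limit read from the data, passing the limit was not always enough; inconclusive means exactly half the replicates above a set limit; inactive means most replicates below a set limit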;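 further: all wells also contain fluconazole at 8 µg/ml as a sub-toxic cotreatment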
HTR2A ag: agonists of mouse serotonin 5-HT2A receptor (HTR2A); P35363; CHO-K1 mHTR2A beta-arrestin complementation, luminescence; percent of 30 µM serotonin response; activation, % at 7.6 µM; hit rate 0.66% among 360,000; AID 624169;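 active means activation above a run cutoff, the mean activation of all tested compounds plus 3 SD, cut at about 14% in these data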
Target sequence (P35363 whole entry, looked up): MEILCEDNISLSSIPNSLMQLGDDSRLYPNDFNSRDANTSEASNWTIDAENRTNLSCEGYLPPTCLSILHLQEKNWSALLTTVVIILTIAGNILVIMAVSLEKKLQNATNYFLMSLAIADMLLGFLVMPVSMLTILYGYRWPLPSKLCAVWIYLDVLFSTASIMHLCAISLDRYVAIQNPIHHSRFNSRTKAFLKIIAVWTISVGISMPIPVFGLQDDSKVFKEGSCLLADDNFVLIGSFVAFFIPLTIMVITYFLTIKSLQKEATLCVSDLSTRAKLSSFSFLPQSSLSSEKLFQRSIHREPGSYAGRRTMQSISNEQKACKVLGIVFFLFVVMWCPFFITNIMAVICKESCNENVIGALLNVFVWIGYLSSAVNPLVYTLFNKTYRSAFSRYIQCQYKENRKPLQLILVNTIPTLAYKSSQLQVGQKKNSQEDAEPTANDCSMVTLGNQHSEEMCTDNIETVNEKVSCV
Numbers stand for hits; 0 = inactive; ? = inconclusive; - = not tested or not shown. Sampled rows, rich in hits. Any-hit rate of the full collection: about 2.4%.

SMILES	SR-BI HDL uptake	MIN6 prolif	Insulin prom up	SR-BI uptake up	Calb FLC	HTR2A ag
COc1cc(C2=NC(CO)(CO)CO2)cc(OC)c1OC	0	0	0	448.4	0	0
CC(C)(C)c1ccc(-n2nc(C(N)=O)c(O)cc2=O)cc1	0	0	0	0	0	0
O=C(N/N=C/c1coc2ccccc2c1=O)c1cc(Br)c(O)c(Br)c1	0	0	-	0	0	0
COc1ccccc1NC(=O)COC(=O)C1CC2C=CC1C2 (configuration not stated)	0	0	3	0	?	0
CC(C)[C@H](N)C(=O)N1CCC(C(=O)N[C@@H](Cc2ccccc2)C(=O)NCc2ccc(F)cc2)CC1	0	0	-	0	0	0
COc1ccc(OC)c(/C=C/C(=O)Nc2ccc3c(c2)CCC3)c1	?	0	0	0	0	0
CC(C)C(NC(=O)c1ccccc1F)C(=O)NCc1ccccc1 (configuration not stated)	0	0	-	0	0	0
O=C(COC(=O)/C=C/c1ccccc1Cl)NC1CCCCCC1	0	0	0	65	0	0
O=C(CSC1=NNC(c2ccccn2)S1)Nc1cccc(Cl)c1 (configuration not stated)	78	0	0	0	0	0
Cc1nn(CC2CC2)c(=O)n1-c1ccc(Oc2ccccc2)cc1	0	0	0	0	?	0
O=C(NCCCN1CCCC1=O)C(=O)NCC1OCCCN1S(=O)(=O)c1ccccc1 (configuration not stated)	-	-	-	-	-	0
CCOC(=O)[C@]12CCCC=C1N(CCC1=CCCCC1)C(=O)[C@H](CC(=O)NCc1ccccc1)C2	-	-	-	-	-	0
CCC(C(=O)OC)n1cnc2scc(-c3ccc(C)c(C)c3)c2c1=O (configuration not stated)	0	0	-	0	0	0
COc1ccc(NC(=O)/C(C#N)=C/c2c(C)nn(-c3ccc(F)cc3)c2Cl)cc1OC	76.0	0	0	0	0	0
CC(=O)Nc1ccc(NS(=O)(=O)c2ccc3c(c2)n(C)c(=O)n3C)cc1	0	0	-	0	0	0
CC1=NN(C(=O)c2ccccc2)C(O)(c2ccc(Br)cc2)C1 (configuration not stated)	94.3	0	0	0	0	0
Cn1cc(Br)c(C(=O)Nc2sc3c(c2C(N)=O)CCC3)n1	0	0	0	0	0	0
O=C(NCCNC(=O)C(c1ccccc1)c1ccccc1)c1ccco1	0	0	0	0	111	0
CC(=O)c1c(C)[nH]c(C(=O)Nc2ccc(Cl)c(S(=O)(=O)N3CCOCC3)c2)c1C	79	0	0	0	0	0
COc1cccc2c1cc1c(=O)n(CC(=O)N3CCCC3)nc(C)n12	0	-	-	0	-	0
CCOC(=O)N1CCN(C(C(=O)NC2CCCC2)C(C)C)CC1 (configuration not stated)	-	-	-	-	-	0
Cc1ccc(-n2c(O)c(C=Nc3ccccc3-c3n[nH]c(=S)[nH]c3=O)c3ccccc3c2=O)cc1C	0	0	-	0	100.1	0
Cc1cc(C)nc(NN=CC2=C(N3CCOCC3)/C(=C/c3ccc(Cl)cc3)CC2)n1	76	-	-	0	-	0
COc1ccc(CN2C(=O)CN(S(C)(=O)=O)CC2(C)C(=O)NCc2ccccc2)cc1OC (configuration not stated)	-	-	-	-	-	0
O=C(COc1ccccc1[N+](=O)[O-])N(Cc1cccc(Br)c1)C1CCS(=O)(=O)C1 (configuration not stated)	0	0	-	0	0	0
SMILES	SR-BI HDL uptake	MIN6 prolif	Insulin prom up	SR-BI uptake up	Calb FLC	HTR2A ag
COc1cc2c(cc1NC(=O)c1cc(-c3cccnc3)nc3ccc(C)cc13)oc1ccccc12	78.3	0	0	0	0	0
CCCc1[nH]n(-c2ccc([N+](=O)[O-])cc2)c(=O)c1C=NCCc1c[nH]c2ccccc12	79.3	0	0	0	0	0
CCCN(CC(=O)Nc1ccc(C(N)=O)cc1)CC(=O)Nc1ccc(F)c(F)c1F	0	0	-	0	0	0
CCCCOc1ccc(C(=O)N2CCNC(=O)C2)cc1	-	0	-	-	0	0
CC1CN(CCC(=O)Nc2ccc3c(c2)OCO3)CC(C)O1 (configuration not stated)	80	0	0	0	0	0
O=C(N/N=C/c1ccc(O)cc1O)c1ccc(CN2C(=O)c3cccc4cccc2c34)cc1	123.6	0	0	0	107.8	0
Cc1ccc(S(=O)(=O)NC(=O)Nc2ccc(N(C)C)cc2)cc1	0	0	-	0	87	0
CC(C)Nc1nc(NNc2nc(Cl)nc(NC(C)(C)C)n2)nc(NC(C)C)n1	-	0	0	-	0	0
CC1(C)C(=O)C=C(N2CCCCC2)c2ccccc21	-	-	-	-	-	0
O=C(Nc1cccc(NC(=O)c2ccco2)c1)c1ccc([N+](=O)[O-])cc1	82	0	-	0	0	0
